In PubChem BioAssay one finds viability, differential viability (reversal) and inhibition data, which are given here for 17 molecules.

Test [1] in a line: SK-BR-3 cell growth inhibitors, pilot screen, 24 h, human (AID 572;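 active means viability at or below 10% of carrier control in both of two separate runs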;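 further: compound exposure lasted between 18 and 24 h rather than exactly 24 h; 100% = carrier-treated control wells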). The conditions noted are these: SK-BR-3 viability, CellTiter-Glo luminescence, at 10 µM, stronger effect = lower value. (ATP-based viability assays read luminescence as a measure of living cells.)
Test [2] in a line: HUVEC growth inhibition – cell-based, human, primary screen (AID 575;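 active means viability at or below 30% in both replicate assays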;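 further: 100% = median of untreated cell wells with 0.1% DMSO on each plate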). The conditions noted are these: HUVEC proliferation, CellTiter-Glo luminescence, 72 h; at 10 µM; stronger effect = lower value. The gist of the method:
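Test system: primary human umbilical vein endothelial cells; medium: endothelial basal medium with 2% FBS plus growth supplements; dosing: 10 µM compound only; times: 72 h treatment at 37 °C; signal: CTG luminescence; read-out: % viability relative to median vehicle-well signal on each plate; control set: vehicle and MePR control wells; plate: 384-well, collagen-coated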

A short description of test [3]: growth inhibitors of H69AR lung tumor, primary screen, human, duplicate replicates (AID 580).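 Further: 100% = mean luminescence of untreated wells and 0% = no signal.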 Conditions: H69AR lung tumor cells viability, ATP luminescence, 72 h; at 10 µM; stronger effect = lower value.
The nature of test [4]: reversal of MRP1-mediated doxorubicin resistance, pilot screen, H69AR cells, doxorubicin co-treatment (AID 601;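 active means viability loss from added drug above about 55%, and viability with drug at most 40%, in both replicates, limit read from the data, passing the limit was not always enough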). Conditions: CellTiter-Glo, 72 h, at 10 µM; for differential viability (reversal): stronger effect = higher value.
Test [5] is described as follows: 384-well plate pilot, post-Golgi transport modulator project, inhibition of yeast transport mutant growth (AID 636; in the data active means inhibition above about 31%). Conditions: absorbance 615 nm, about 18 h, stronger effect = higher value.
Test [6] in a line: growth suppression of yeast trafficking mutant, preliminary HTS, modulators of trafficking downstream of Golgi apparatus project, 1536-format plate, OD 615 nm (AID 637; in the data active means inhibition above about 30%). The conditions noted are these: yeast transport mutant growth, absorbance 615 nm, 18 h; stronger effect = higher value.
[7] abbreviates: H69AR cells + 2 uM doxorubicin, measured here: viability with 2 uM doxorubicin, stronger effect = lower value.
Setting [8] is: H69AR cells, compound alone cytotoxicity.

Molecules are shown by their SMILES. Activity calls are given as the source filed them.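 How the source made its calls, unless noted: active means viability at or under a set limit in both replicates, limit being median viability minus 3 SD (cut at about 48% in these data, passing the limit was not always enough); inconclusive means at or under the limit in just one replicate; inactive means at or above the limit in both replicates.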

In general, viability refers to a read-out of living cells in per cent, often relative to untreated cells. The inhibition is the relative decrease from the control value, in per cent.

For `Cc1cc(NS(=O)(=O)c2ccc(N)cc2)no1`, the viability in test [1] was 111% (inactive); in test [2], 98.9% (inactive); in test [3], 88.9% (inactive); in test [4] (setting [7]) it was 101%; in test [4] (setting [8]), 88.9%. In addition, the differential viability (reversal) in test [4] (H69AR cells + 2 uM doxorubicin) was -12.6% (inactive). For the same molecule, the inhibition was 1.56% (inactive) in test [5] and -3.5% (inactive) in test [6].
On to `Cc1onc(-c2c(F)cccc2Cl)c1C(=O)Nc1nc2c(s1)CCCC2`, for which the viability in test [1] is 109% (inactive); in test [2], 92.7% (inactive); in test [3] it was 77.3% (inactive); in test [4] (setting [7]), 104%; in test [4] (setting [8]), 77.3%. In test [4] (H69AR cells + 2 uM doxorubicin), the differential viability (reversal) was -27% (inactive). In addition, the figures for the inhibition in test [5] and in test [6] were -3.29% (inactive) and -1.09% (inactive), respectively.
Take `CC1(C2(O)CC(c3ccccc3)ON2)CCCCC1` (stereo unspecified): the viability in test [1] is 108% (inactive); in test [2] it was 95% (inactive); in test [3], 84.1% (inactive); in test [4] (setting [7]), 84.4%; in test [4] (setting [8]), 84.1%. The differential viability (reversal) in test [4] (H69AR cells + 2 uM doxorubicin) is -0.32% (inactive). For the same molecule, the inhibition is -4.73% (inactive) in test [5] and -2.36% (inactive) in test [6].
`Cc1ccc(-n2nc3cc(Cl)c(NC(=O)c4ccco4)cc3n2)cc1`: the viability is 116% (inactive) in test [1]; 92.6% (inactive) in test [2]; 42.7% (active) in test [3]; 48.7% in test [4] (setting [7]); 42.7% in test [4] (setting [8]). In addition, in test [4] (H69AR cells + 2 uM doxorubicin), the differential viability (reversal) was -5.97% (inactive). In addition, the inhibition in test [5] is -7.53% (inactive); in test [6], 2.7% (inactive).
In the case of `CN(C(=O)Cn1c(=O)n(CCCCC(=O)NC2CCCC2)c(=O)c2ccccc21)C1CCCCC1`, the viability in test [1] is 106% (inactive); in test [2], 63.2% (inactive); in test [3], 93% (inactive); in test [4] (setting [7]), 80.9%; in test [4] (setting [8]) it was 93%. In test [4] (H69AR cells + 2 uM doxorubicin), the differential viability (reversal) was 12.2% (inactive). For the same molecule, the inhibition in test [5] is -2.73% (inactive); in test [6] it was 5.08% (inactive).
Take `O=C(C1CCN(S(=O)(=O)c2cnc[nH]2)CC1)N1CCN(c2ncccn2)CC1`: the viability in test [1] was 112% (inactive); in test [2], 111% (inactive); in test [3], 102% (inactive); in test [4] (setting [7]), 82.8%; in test [4] (setting [8]) it was 102%. Moreover, the differential viability (reversal) in test [4] (H69AR cells + 2 uM doxorubicin) is 19.5% (inactive). Besides, the values for the inhibition in test [5] and in test [6] were -5.33% (inactive) and 0% (inactive), respectively.
With `CC1CC(C)CN(CC(=O)Nc2ccc(S(N)(=O)=O)cc2)C1` (stereo unspecified), the viability was 96% (inactive) in test [1]; 96.9% (inactive) in test [2]; 84.9% (inactive) in test [3]; 82.8% in test [4] (setting [7]); 84.9% in test [4] (setting [8]). The differential viability (reversal) in test [4] (H69AR cells + 2 uM doxorubicin) was 2.1% (inactive). The inhibition was 3.29% (inactive) in test [5] and -2.58% (inactive) in test [6].
For `CC1(C)CC(=O)C2=C(C1)NC(=O)CC2C(=O)NCc1ccc(F)cc1` (stereo unspecified), the viability is 106% (inactive) in test [1]; 110% (inactive) in test [2]; 111% (inactive) in test [3]; 95.5% in test [4] (setting [7]); 111% in test [4] (setting [8]). Further, the differential viability (reversal) in test [4] (H69AR cells + 2 uM doxorubicin) was 15.3% (inactive). In addition, the inhibition in test [5] was -4.05% (inactive); in test [6], 1.64% (inactive).
On to `O=C(CSc1nnc(Cc2ccccc2)n1-c1cccc(Cl)c1)N1CCOCC1`, for which the viability in test [1] was 106% (inactive); in test [2] it was 94.2% (inactive); in test [3], 85.6% (inactive); in test [4] (setting [7]), 81.3%; in test [4] (setting [8]), 85.6%. Also, the differential viability (reversal) in test [4] (H69AR cells + 2 uM doxorubicin) was 4.24% (inactive). Besides, the inhibition in test [5] was -4.8% (inactive); in test [6], -7.64% (inactive).
On to `Cc1ccc(O)c(-c2cc(C(=O)Nc3ccc(S(=O)(=O)N4CC(C)OC(C)C4)cc3)[nH]n2)c1` (stereo unspecified), for which the viability in test [1] was 92% (inactive); in test [2], 56.7% (inactive); in test [3] it was 34.8% (active); in test [4] (setting [7]) it was 43.5%; in test [4] (setting [8]), 34.8%. The differential viability (reversal) in test [4] (H69AR cells + 2 uM doxorubicin) was -8.67% (inactive). Besides, the inhibition in test [5] is -11.1% (inactive); in test [6], -1.59% (inactive).
With `O=P(CCNCc1ccco1)(c1ccccc1)c1ccccc1`, the viability in test [1] is 110% (inactive); in test [2] it was 97.8% (inactive); in test [3], 97.4% (inactive); in test [4] (setting [7]), 94.8%; in test [4] (setting [8]), 97.4%. Moreover, the differential viability (reversal) in test [4] (H69AR cells + 2 uM doxorubicin) is 2.59% (inactive). In addition, the inhibition was -5.6% (inactive) in test [5] and -4.18% (inactive) in test [6].
With `CCOc1ccccc1-n1c(SCC(=O)NC2CCCC2)nnc1-c1ccoc1C`, the viability in test [1] was 77% (inactive); in test [2] it was 97% (inactive); in test [3], 93% (inactive); in test [4] (setting [7]) it was 91.3%; in test [4] (setting [8]), 93%. In test [4] (H69AR cells + 2 uM doxorubicin), the differential viability (reversal) was 1.66% (inactive). For the same molecule, the results for the inhibition in test [5] and in test [6] were 0.91% (inactive) and -4.92% (inactive), respectively.
In the case of `c1n[nH]c(SCCCCSc2ncn[nH]2)n1`, the viability in test [1] was 101% (inactive); in test [2] it was 108% (inactive); in test [3], 108% (inactive); in test [4] (setting [7]), 93.9%; in test [4] (setting [8]), 108%. In test [4] (H69AR cells + 2 uM doxorubicin), the differential viability (reversal) is 13.8% (inactive). Besides, the inhibition in test [5] was -6.71% (inactive); in test [6], 2.91% (inactive).
Take `COc1cc(CO)cc(-c2cc(CO)cc(OC)c2OC)c1OC`: the viability in test [1] was 82% (inactive); in test [2], 95.8% (inactive); in test [3], 92.5% (inactive); in test [4] (setting [7]) it was 90.9%; in test [4] (setting [8]), 92.5%. Moreover, in test [4] (H69AR cells + 2 uM doxorubicin), the differential viability (reversal) was 1.68% (inactive). For the same molecule, the inhibition in test [5] was -8.67% (inactive); in test [6] it was -6.91% (inactive).
As for `N#CCc1nc2c3c4c(sc3ncn2n1)CCCC4`, the viability in test [1] is 112% (inactive); in test [2], 23.6% (active); in test [3], 86.4% (inactive); in test [4] (setting [7]), 78.1%; in test [4] (setting [8]), 86.4%. The differential viability (reversal) in test [4] (H69AR cells + 2 uM doxorubicin) was 8.27% (inactive). Moreover, the inhibition in test [5] was -5.54% (inactive); in test [6], 0.36% (inactive).
Turning to `CCCCn1cnc2c(c1=O)c1nc3ccccc3nc1n2Cc1ccc2c(c1)OCO2`, the viability is 85% (inactive) in test [1]; 85.9% (inactive) in test [2]; 68.9% (inactive) in test [3]; 74.3% in test [4] (setting [7]); 68.9% in test [4] (setting [8]). The differential viability (reversal) in test [4] (H69AR cells + 2 uM doxorubicin) is -5.45% (inactive). Also, the inhibition in test [5] was -5.14% (inactive); in test [6], -1.82% (inactive).
With `OC(CCN1CCCCC1)(c1ccccc1)c1ccccc1`, the viability in test [1] is 95% (inactive); in test [2] it was 92.7% (inactive); in test [3], 84.1% (inactive); in test [4] (setting [7]), 83.7%; in test [4] (setting [8]) it was 84.1%. Also, the differential viability (reversal) in test [4] (H69AR cells + 2 uM doxorubicin) was 0.38% (inactive). In addition, the inhibition in test [5] is -2.21% (inactive); in test [6] it was 0% (inactive).
